Results published in ChEMBL document CHEMBL1124257, “An examination of O-2-isocephems as orally absorbable antibiotics” (J Med Chem, 1988).
Values after ≈ are worked out from the molar mass of the structure shown.

system: Escherichia coli; assay: Minimum inhibitory concentration (MIC) against Escherichia coli by 2-fold microdilution technique.; assay type: functional; settings: Escherichia coli; read-out: MIC
In short: (§1)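 For each organism, an overnight culture was grown in Mueller-Hinton broth at 37 °C. Twofold microtiter dilutions in Nutrient Broth covered 0.005–125 µg/mL. Each well received about 10^4 organisms, and plates were incubated 18 h at 37 °C. MIC was the lowest concentration giving no visible growth.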

Structure (SMILES)	MIC [µg/mL]
N[C@@H](C(=O)N[C@@H]1C(=O)N2C(C(=O)O)=COC[C@H]12)c1ccc(O)cc1	4 (≈ 12 µM)
N[C@@H](C(=O)N[C@@H]1C(=O)N2C(C(=O)O)=C(/C=C\C(F)(F)F)OC[C@H]12)c1ccc(O)cc1 (relative stereo)	2 (≈ 4.68 µM)
N[C@@H](C(=O)N[C@@H]1C(=O)N2C(C(=O)O)=C(Cl)CS[C@H]12)c1ccccc1.O [CEFACLOR]	1
CC1=C(C(=O)O)N2C(=O)[C@@H](NC(=O)[C@H](N)c3ccccc3)[C@H]2SC1 [CEPHALEXIN ANHYDROUS]	8 (≈ 23 µM)

system: Escherichia coli; assay: Minimum inhibitory concentration (MIC) […] against Escherichia coli.; assay type: functional; settings: Escherichia coli; read-out: MIC; in short: as §1

Structure (SMILES)	MIC [µg/mL]
N[C@@H](C(=O)N[C@@H]1C(=O)N2C(C(=O)O)=COC[C@H]12)c1ccc(O)cc1	4 (≈ 12 µM)
N[C@@H](C(=O)N[C@@H]1C(=O)N2C(C(=O)O)=C(/C=C\C(F)(F)F)OC[C@H]12)c1ccc(O)cc1 (relative stereo)	2 (≈ 4.68 µM)

system: Haemophilus influenzae; assay: Minimum inhibitory concentration (MIC) against Haemophilus influenzae by 2-fold microdilution technique.; assay type: functional; settings: Haemophilus influenzae; read-out: MIC; in short: as §1

Structure (SMILES)	MIC [µg/mL]
N[C@@H](C(=O)N[C@@H]1C(=O)N2C(C(=O)O)=COC[C@H]12)c1ccc(O)cc1	2 (≈ 6 µM)
N[C@@H](C(=O)N[C@@H]1C(=O)N2C(C(=O)O)=C(/C=C\C(F)(F)F)OC[C@H]12)c1ccc(O)cc1 (relative stereo)	2 (≈ 4.68 µM)
N[C@@H](C(=O)N[C@@H]1C(=O)N2C(C(=O)O)=C(Cl)CS[C@H]12)c1ccccc1.O [CEFACLOR]	1
CC1=C(C(=O)O)N2C(=O)[C@@H](NC(=O)[C@H](N)c3ccccc3)[C@H]2SC1 [CEPHALEXIN ANHYDROUS]	4 (≈ 11.5 µM)

system: Klebsiella pneumoniae; assay: Minimum inhibitory concentration (MIC) against Klebsiella pneumoniae by 2-fold microdilution technique.; assay type: functional; settings: Klebsiella pneumoniae; read-out: MIC; in short: as §1

Structure (SMILES)	MIC [µg/mL]
N[C@@H](C(=O)N[C@@H]1C(=O)N2C(C(=O)O)=COC[C@H]12)c1ccc(O)cc1	8 (≈ 24 µM)
N[C@@H](C(=O)N[C@@H]1C(=O)N2C(C(=O)O)=C(/C=C\C(F)(F)F)OC[C@H]12)c1ccc(O)cc1 (relative stereo)	32 (≈ 74.9 µM)
N[C@@H](C(=O)N[C@@H]1C(=O)N2C(C(=O)O)=C(Cl)CS[C@H]12)c1ccccc1.O [CEFACLOR]	1
CC1=C(C(=O)O)N2C(=O)[C@@H](NC(=O)[C@H](N)c3ccccc3)[C@H]2SC1 [CEPHALEXIN ANHYDROUS]	16 (≈ 46.1 µM)

system: Escherichia coli; assay: Protective dose (PD50) against Escherichia coli infected mice; assay type: functional; settings: read-out: PD50
In short: (§2)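 Male Swiss-Webster mice (20 ± 2 g) were challenged intraperitoneally with enough bacteria to kill untreated controls within 72 h. Drug was given orally by gavage twice: at 0 and 2 h after E. coli challenge, or at 1 and 3.5 h after S. pneumoniae challenge. PD50 is the dose in mg/kg per dose that protects 50% of animals.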

Structure (SMILES)	ED50 [mg/kg]
N[C@@H](C(=O)N[C@@H]1C(=O)N2C(C(=O)O)=COC[C@H]12)c1ccc(O)cc1	6.2
N[C@@H](C(=O)N[C@@H]1C(=O)N2C(C(=O)O)=C(/C=C\C(F)(F)F)OC[C@H]12)c1ccc(O)cc1 (relative stereo)	> 50

system: Streptococcus pneumoniae; assay: Protective dose (PD50) against Streptococcus pneumoniae infected mice; assay type: functional; settings: Streptococcus pneumoniae; read-out: PD50; in short: as §2

Structure (SMILES)	ED50 [mg/kg]
N[C@@H](C(=O)N[C@@H]1C(=O)N2C(C(=O)O)=COC[C@H]12)c1ccc(O)cc1	33
N[C@@H](C(=O)N[C@@H]1C(=O)N2C(C(=O)O)=C(/C=C\C(F)(F)F)OC[C@H]12)c1ccc(O)cc1 (relative stereo)	2.7

system: Proteus mirabilis; assay: Minimum inhibitory concentration (MIC) against Proteus mirabilis by 2-fold microdilution technique.; assay type: functional; settings: Proteus mirabilis; read-out: MIC; in short: as §1

Structure (SMILES)	MIC [µg/mL]
N[C@@H](C(=O)N[C@@H]1C(=O)N2C(C(=O)O)=COC[C@H]12)c1ccc(O)cc1	4 (≈ 12 µM)
N[C@@H](C(=O)N[C@@H]1C(=O)N2C(C(=O)O)=C(/C=C\C(F)(F)F)OC[C@H]12)c1ccc(O)cc1 (relative stereo)	16 (≈ 37.4 µM)
N[C@@H](C(=O)N[C@@H]1C(=O)N2C(C(=O)O)=C(Cl)CS[C@H]12)c1ccccc1.O [CEFACLOR]	0.25
CC1=C(C(=O)O)N2C(=O)[C@@H](NC(=O)[C@H](N)c3ccccc3)[C@H]2SC1 [CEPHALEXIN ANHYDROUS]	4 (≈ 11.5 µM)

system: Streptococcus pneumoniae; assay: Minimum inhibitory concentration (MIC) against Streptococcus pneumoniae by 2-fold microdilution technique; assay type: functional; settings: Streptococcus pneumoniae; read-out: MIC; in short: as §1

Structure (SMILES)	MIC [µg/mL]
N[C@@H](C(=O)N[C@@H]1C(=O)N2C(C(=O)O)=COC[C@H]12)c1ccc(O)cc1	1 (≈ 3 µM)
N[C@@H](C(=O)N[C@@H]1C(=O)N2C(C(=O)O)=C(/C=C\C(F)(F)F)OC[C@H]12)c1ccc(O)cc1 (relative stereo)	0.016 (≈ 0.0374 µM)
N[C@@H](C(=O)N[C@@H]1C(=O)N2C(C(=O)O)=C(Cl)CS[C@H]12)c1ccccc1.O [CEFACLOR]	0.5
CC1=C(C(=O)O)N2C(=O)[C@@H](NC(=O)[C@H](N)c3ccccc3)[C@H]2SC1 [CEPHALEXIN ANHYDROUS]	0.5 (≈ 1.44 µM)

system: Streptococcus pneumoniae; assay: Minimum inhibitory concentration (MIC) […] against Streptococcus pneumoniae.; assay type: functional; settings: Streptococcus pneumoniae; read-out: MIC; in short: as §1

Structure (SMILES)	MIC [µg/mL]
N[C@@H](C(=O)N[C@@H]1C(=O)N2C(C(=O)O)=COC[C@H]12)c1ccc(O)cc1	1 (≈ 3 µM)
N[C@@H](C(=O)N[C@@H]1C(=O)N2C(C(=O)O)=C(/C=C\C(F)(F)F)OC[C@H]12)c1ccc(O)cc1 (relative stereo)	0.016 (≈ 0.0374 µM)

system: Enterococcus faecalis; assay: Minimum inhibitory concentration (MIC) against Streptococcus faecalis by 2-fold microdilution technique.; assay type: functional; settings: Enterococcus faecalis; read-out: MIC; in short: as §1

Structure (SMILES)	MIC [µg/mL]
N[C@@H](C(=O)N[C@@H]1C(=O)N2C(C(=O)O)=COC[C@H]12)c1ccc(O)cc1	32 (≈ 96 µM)
N[C@@H](C(=O)N[C@@H]1C(=O)N2C(C(=O)O)=C(/C=C\C(F)(F)F)OC[C@H]12)c1ccc(O)cc1 (relative stereo)	0.06 (≈ 0.14 µM)
N[C@@H](C(=O)N[C@@H]1C(=O)N2C(C(=O)O)=C(Cl)CS[C@H]12)c1ccccc1.O [CEFACLOR]	16
CC1=C(C(=O)O)N2C(=O)[C@@H](NC(=O)[C@H](N)c3ccccc3)[C@H]2SC1 [CEPHALEXIN ANHYDROUS]	32 (≈ 92.1 µM)

system: Streptococcus pyogenes; assay: Minimum inhibitory concentration (MIC) against Streptococcus pyogenes by 2-fold microdilution technique; assay type: functional; settings: Streptococcus pyogenes; read-out: MIC; in short: as §1

Structure (SMILES)	MIC [µg/mL]
N[C@@H](C(=O)N[C@@H]1C(=O)N2C(C(=O)O)=COC[C@H]12)c1ccc(O)cc1	0.25 (≈ 0.75 µM)
N[C@@H](C(=O)N[C@@H]1C(=O)N2C(C(=O)O)=C(/C=C\C(F)(F)F)OC[C@H]12)c1ccc(O)cc1 (relative stereo)	0.008 (≈ 0.0187 µM)
N[C@@H](C(=O)N[C@@H]1C(=O)N2C(C(=O)O)=C(Cl)CS[C@H]12)c1ccccc1.O [CEFACLOR]	0.25
CC1=C(C(=O)O)N2C(=O)[C@@H](NC(=O)[C@H](N)c3ccccc3)[C@H]2SC1 [CEPHALEXIN ANHYDROUS]	0.5 (≈ 1.44 µM)

system: Staphylococcus aureus; assay: Minimum inhibitory concentration (MIC) against Staphylococcus aureus by 2-fold microdilution technique.; assay type: functional; settings: Staphylococcus aureus; read-out: MIC; in short: as §1

Structure (SMILES)	MIC [µg/mL]
N[C@@H](C(=O)N[C@@H]1C(=O)N2C(C(=O)O)=COC[C@H]12)c1ccc(O)cc1	1 (≈ 3 µM)
N[C@@H](C(=O)N[C@@H]1C(=O)N2C(C(=O)O)=C(/C=C\C(F)(F)F)OC[C@H]12)c1ccc(O)cc1 (relative stereo)	0.5 (≈ 1.17 µM)
N[C@@H](C(=O)N[C@@H]1C(=O)N2C(C(=O)O)=C(Cl)CS[C@H]12)c1ccccc1.O [CEFACLOR]	0.25
CC1=C(C(=O)O)N2C(=O)[C@@H](NC(=O)[C@H](N)c3ccccc3)[C@H]2SC1 [CEPHALEXIN ANHYDROUS]	0.5 (≈ 1.44 µM)
